In ChEMBL document CHEMBL4396948, “Structure based design of macrocyclic factor XIa inhibitors: Discovery of cyclic P1 linker moieties with improved oral bioavailability” (Bioorg Med Chem Lett, 2019):

Key:
[1] = Oral bioavailability in rat at 1.27 mg/kg; assay type: ADME, organism-based; settings: in vivo
Outline: (§1)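 Rat PK after iv and po dosing; both routes given in vehicle 70% PG, 20% water, 10% ethanol; compounds dosed either in cassette or discrete format.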

[2] = target: Plasminogen (Homo sapiens, UniProt P00747); experiment: Inhibition of human plasmin
Chain of Plasminogen (P00747 97-580 limits assumed): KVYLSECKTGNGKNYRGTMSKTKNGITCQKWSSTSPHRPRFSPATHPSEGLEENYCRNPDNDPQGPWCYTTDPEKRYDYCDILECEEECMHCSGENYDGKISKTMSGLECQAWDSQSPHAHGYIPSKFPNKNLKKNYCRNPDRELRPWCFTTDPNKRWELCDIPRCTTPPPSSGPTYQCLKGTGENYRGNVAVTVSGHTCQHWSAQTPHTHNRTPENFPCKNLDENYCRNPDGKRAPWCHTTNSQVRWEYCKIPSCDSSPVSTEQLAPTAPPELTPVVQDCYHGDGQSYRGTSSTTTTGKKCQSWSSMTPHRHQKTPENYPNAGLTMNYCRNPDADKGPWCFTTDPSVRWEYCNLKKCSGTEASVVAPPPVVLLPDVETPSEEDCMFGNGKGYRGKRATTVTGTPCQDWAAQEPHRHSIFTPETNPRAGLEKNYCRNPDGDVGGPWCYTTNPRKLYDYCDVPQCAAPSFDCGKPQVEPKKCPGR
Chain of Plasminogen (P00747 581-810 limits assumed): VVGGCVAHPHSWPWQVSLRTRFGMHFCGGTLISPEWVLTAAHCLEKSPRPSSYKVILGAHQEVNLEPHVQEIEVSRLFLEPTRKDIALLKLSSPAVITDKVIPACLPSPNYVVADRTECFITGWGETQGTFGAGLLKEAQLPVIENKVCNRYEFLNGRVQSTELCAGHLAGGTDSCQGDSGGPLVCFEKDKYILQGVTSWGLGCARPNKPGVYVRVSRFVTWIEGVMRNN

[3] = target: T1, Coagulation factor XII (Homo sapiens, UniProt P00748); experiment: Inhibition of activated human coagulation factor 12
T1 sequence (P00748 whole entry): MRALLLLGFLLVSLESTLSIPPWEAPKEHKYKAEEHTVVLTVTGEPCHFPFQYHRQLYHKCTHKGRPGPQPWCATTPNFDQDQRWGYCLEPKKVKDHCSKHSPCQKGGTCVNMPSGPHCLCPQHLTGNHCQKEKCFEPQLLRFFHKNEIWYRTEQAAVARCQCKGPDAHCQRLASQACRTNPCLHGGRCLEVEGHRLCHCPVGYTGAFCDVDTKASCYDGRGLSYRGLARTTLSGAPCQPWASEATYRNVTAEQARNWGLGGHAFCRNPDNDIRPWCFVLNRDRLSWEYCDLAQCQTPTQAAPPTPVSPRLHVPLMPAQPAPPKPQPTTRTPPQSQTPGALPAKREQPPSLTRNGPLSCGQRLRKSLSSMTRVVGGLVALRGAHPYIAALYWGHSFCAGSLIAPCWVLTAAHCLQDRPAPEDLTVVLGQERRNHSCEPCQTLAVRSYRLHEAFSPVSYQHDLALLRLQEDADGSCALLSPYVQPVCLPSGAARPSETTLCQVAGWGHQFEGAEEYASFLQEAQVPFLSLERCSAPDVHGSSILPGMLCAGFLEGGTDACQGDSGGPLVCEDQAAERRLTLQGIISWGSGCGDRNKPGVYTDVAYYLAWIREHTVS

[4] = Half life in rat liver microsomes; assay type: ADME, Microsome
[5] = Permeability from apical to basolateral side in human Caco2 cells; assay type: ADME, cell-based; settings: Caco-2, read-out: permeability
[6] = Permeability from basolateral to apical side in human Caco2 cells; assay type: ADME, cell-based; settings: Caco-2, read-out: permeability
[7] = target: Vitamin K-dependent protein C (Homo sapiens, UniProt P04070); experiment: Inhibition of human activated protein C
Chain of Vitamin K-dependent protein C (P04070 43-197 limits assumed): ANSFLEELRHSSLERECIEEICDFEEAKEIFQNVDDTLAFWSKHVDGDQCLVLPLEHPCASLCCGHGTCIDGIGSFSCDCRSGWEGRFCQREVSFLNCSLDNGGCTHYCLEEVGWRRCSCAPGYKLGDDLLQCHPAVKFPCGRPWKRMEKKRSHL
Chain of Vitamin K-dependent protein C (P04070 212-461 limits assumed): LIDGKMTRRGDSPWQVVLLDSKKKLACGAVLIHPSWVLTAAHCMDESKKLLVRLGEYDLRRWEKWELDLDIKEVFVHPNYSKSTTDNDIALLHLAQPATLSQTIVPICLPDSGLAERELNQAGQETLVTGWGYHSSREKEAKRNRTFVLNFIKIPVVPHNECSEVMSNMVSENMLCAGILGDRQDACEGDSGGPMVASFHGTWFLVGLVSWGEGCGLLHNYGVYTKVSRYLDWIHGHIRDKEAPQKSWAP

[8] = target: Tissue-type plasminogen activator (Homo sapiens, UniProt P00750); experiment: Inhibition of human TPA
Chain of Tissue-type plasminogen activator (P00750 whole entry): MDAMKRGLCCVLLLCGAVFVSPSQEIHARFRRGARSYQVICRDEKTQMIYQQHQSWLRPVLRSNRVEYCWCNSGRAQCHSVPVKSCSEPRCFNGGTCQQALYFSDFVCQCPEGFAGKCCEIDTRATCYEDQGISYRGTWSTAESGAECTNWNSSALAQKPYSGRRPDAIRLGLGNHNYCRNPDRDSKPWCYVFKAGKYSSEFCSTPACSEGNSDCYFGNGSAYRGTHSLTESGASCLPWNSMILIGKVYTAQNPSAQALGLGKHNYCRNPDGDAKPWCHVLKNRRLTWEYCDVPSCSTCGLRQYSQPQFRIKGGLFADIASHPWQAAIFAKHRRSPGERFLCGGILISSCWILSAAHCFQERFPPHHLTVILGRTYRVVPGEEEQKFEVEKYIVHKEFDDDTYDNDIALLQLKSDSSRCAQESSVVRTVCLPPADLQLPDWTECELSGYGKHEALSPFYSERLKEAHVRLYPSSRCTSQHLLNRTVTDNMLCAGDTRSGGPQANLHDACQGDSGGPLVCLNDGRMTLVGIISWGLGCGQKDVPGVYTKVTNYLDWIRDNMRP

[9] = AUC in rat; assay type: ADME; settings: in vivo; outline: as §1
[10] = target: Coagulation factor IX (Homo sapiens, UniProt P00740); experiment: Inhibition of activated human coagulation factor 9
Chain of Coagulation factor IX (P00740 47-191 limits assumed): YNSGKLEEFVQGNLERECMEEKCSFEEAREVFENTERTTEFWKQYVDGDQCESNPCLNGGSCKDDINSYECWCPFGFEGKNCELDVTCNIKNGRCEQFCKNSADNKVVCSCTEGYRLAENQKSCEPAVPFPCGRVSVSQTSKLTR
Chain of Coagulation factor IX (P00740 227-461 limits assumed): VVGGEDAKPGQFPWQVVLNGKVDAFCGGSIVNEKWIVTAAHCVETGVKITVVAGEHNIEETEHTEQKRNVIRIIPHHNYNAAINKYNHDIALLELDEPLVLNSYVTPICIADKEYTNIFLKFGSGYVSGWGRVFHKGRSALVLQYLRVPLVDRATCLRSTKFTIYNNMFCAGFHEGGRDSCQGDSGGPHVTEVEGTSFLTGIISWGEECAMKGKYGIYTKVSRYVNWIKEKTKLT

[11] = target: Urokinase-type plasminogen activator (Homo sapiens, UniProt P00749); experiment: Inhibition of human urokinase
[12] = target: T2, Coagulation factor VII (Homo sapiens, UniProt P08709); experiment: Inhibition of activated human coagulation factor 7
T2 sequence (P08709 whole entry): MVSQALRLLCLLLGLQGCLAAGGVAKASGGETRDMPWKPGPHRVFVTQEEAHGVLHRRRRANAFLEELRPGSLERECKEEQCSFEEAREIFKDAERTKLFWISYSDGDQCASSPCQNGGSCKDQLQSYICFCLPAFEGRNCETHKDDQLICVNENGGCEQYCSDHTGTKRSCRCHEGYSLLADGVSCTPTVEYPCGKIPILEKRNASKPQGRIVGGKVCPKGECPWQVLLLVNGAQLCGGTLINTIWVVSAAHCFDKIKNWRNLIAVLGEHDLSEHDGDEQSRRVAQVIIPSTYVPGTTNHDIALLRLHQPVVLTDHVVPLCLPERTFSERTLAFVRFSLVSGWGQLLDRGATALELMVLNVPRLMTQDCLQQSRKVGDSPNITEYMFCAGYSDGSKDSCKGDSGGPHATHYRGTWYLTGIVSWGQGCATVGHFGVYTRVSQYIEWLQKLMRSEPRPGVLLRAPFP

[13] = Half life in human liver microsomes; assay type: ADME, Microsome
[14] = target: Trypsin (Homo sapiens, UniProt P07477+P07478+P35030); experiment: Inhibition of human trypsin; assay type: protein assay
[15] = Volume of distribution at steady state in rat at 0.63 mg/kg, iv or 1.27 mg/kg, po; assay type: ADME, organism-based; settings: in vivo, read-out: Vdss; outline: as §1
[16] = Half life in rat at 0.63 mg/kg, iv or 1.27 mg/kg, po; assay type: ADME, organism-based; settings: in vivo
Outline: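 Rat pharmacokinetics with iv and oral dosing; the vehicle for both routes was 70% PG, 20% water and 10% ethanol. Half-life was derived from the plasma profile.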

[17] = Clearance in rat at 0.63 mg/kg, iv or 1.27 mg/kg, po; assay type: ADME, organism-based; settings: in vivo; outline: as §1
[18] = target: Prothrombin (Homo sapiens, UniProt P00734); experiment: Inhibition of human thrombin
[19] = target: Coagulation factor X (Homo sapiens, UniProt P00742); experiment: Inhibition of activated human coagulation factor 10
Chain of Coagulation factor X (P00742 41-179 limits assumed): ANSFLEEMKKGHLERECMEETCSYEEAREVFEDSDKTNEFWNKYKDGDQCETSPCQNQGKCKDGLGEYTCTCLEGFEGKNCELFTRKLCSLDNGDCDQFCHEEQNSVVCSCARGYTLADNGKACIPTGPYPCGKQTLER
Chain of Coagulation factor X (P00742 235-488 limits assumed): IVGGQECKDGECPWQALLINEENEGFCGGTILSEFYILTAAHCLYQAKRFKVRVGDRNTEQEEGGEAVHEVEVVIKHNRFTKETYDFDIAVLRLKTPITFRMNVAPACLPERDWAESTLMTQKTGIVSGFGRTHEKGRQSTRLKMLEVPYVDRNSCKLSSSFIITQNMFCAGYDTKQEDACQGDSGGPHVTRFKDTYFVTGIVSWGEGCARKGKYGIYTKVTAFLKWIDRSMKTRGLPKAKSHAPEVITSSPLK

[20] = Half life in rat at 0.68 mg/kg, iv or 1.36 mg/kg, po; assay type: ADME, organism-based; settings: in vivo; outline: as §1
[21] = Oral bioavailability in rat at 1.36 mg/kg; assay type: ADME, organism-based; settings: in vivo; outline: as §1
[22] = Volume of distribution at steady state in rat at 0.68 mg/kg, iv or 1.36 mg/kg, po; assay type: ADME, organism-based; settings: in vivo, read-out: Vdss; outline: as §1
[23] = Clearance in rat at 0.68 mg/kg, iv or 1.36 mg/kg, po; assay type: ADME, organism-based; settings: in vivo; outline: as §1
[24] = Volume of distribution at steady state in rat at 0.79 mg/kg, iv or 1.58 mg/kg, po; assay type: ADME, organism-based; settings: in vivo, read-out: Vdss; outline: as §1
[25] = Oral bioavailability in rat at 1.58 mg/kg; assay type: ADME, organism-based; settings: in vivo; outline: as §1
[26] = Half life in rat at 0.79 mg/kg, iv or 1.58 mg/kg, po; assay type: ADME, organism-based; settings: in vivo; outline: as §1
[27] = Clearance in rat at 0.79 mg/kg, iv or 1.58 mg/kg, po; assay type: ADME, organism-based; settings: in vivo; outline: as §1
[28] = target: Coagulation factor XI (Homo sapiens, UniProt P03951); experiment: Inhibition of activated coagulation factor 11 (unknown origin) assessed as inhibitory constant
Chain of Coagulation factor XI (P03951 19-387 limits assumed): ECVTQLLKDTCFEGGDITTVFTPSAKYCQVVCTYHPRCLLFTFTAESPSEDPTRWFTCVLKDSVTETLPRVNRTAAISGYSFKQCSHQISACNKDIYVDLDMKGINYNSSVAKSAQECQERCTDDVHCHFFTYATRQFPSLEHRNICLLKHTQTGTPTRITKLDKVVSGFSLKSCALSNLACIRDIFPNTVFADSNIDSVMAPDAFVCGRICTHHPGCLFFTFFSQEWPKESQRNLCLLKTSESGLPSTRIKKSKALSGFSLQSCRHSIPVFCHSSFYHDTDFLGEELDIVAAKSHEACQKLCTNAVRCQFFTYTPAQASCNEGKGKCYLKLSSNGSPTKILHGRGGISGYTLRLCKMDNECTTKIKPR
Chain of Coagulation factor XI (P03951 388-625 limits assumed): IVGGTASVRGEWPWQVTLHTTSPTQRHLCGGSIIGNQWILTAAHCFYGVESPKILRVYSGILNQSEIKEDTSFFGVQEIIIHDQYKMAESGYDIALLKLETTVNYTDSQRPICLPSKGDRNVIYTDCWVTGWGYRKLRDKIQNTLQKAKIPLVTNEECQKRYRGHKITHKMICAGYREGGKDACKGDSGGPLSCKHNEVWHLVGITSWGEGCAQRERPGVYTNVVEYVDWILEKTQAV

[29] = Half life in rat at […], iv or 1.04 mg/kg, po; assay type: ADME, organism-based; settings: in vivo
[30] = Volume of distribution at steady state in rat at […], iv or 1.04 mg/kg, po; assay type: ADME, organism-based; settings: in vivo, read-out: Vdss
[31] = Clearance in rat at […], iv or 1.04 mg/kg, po; assay type: ADME, organism-based; settings: in vivo
[32] = Oral bioavailability in rat at 1.04 mg/kg; assay type: ADME, organism-based; settings: in vivo; outline: as §1

COC(=O)Nc1ccc2c(c1)NC(=O)CC/C=C/C[C@H](N1CC[C@H](c3cccc(Cl)c3)CC1=O)c1nc-2c[nH]1
bioavailability [1]: 15% | Ki [2]: > 15.2 µM | Ki [3]: > 3.05 µM | half-life [4]: 5 min | Papp A→B [5]: 4.6 ×10⁻⁶ cm/s | Papp B→A [6]: 30.9 ×10⁻⁶ cm/s | Ki [7]: > 7.16 µM | Ki [8]: > 6.15 µM | AUC [9]: 0.031 µM·h | Ki [10]: > 27.1 µM | Ki [11]: > 15.1 µM | Ki [12]: 4.85 µM | half-life [13]: 6 min | Ki [14]: > 6.26 µM | Vd [15]: 4.6 L/kg | half-life [16]: 30 min | clearance [17]: 188 mL/min/kg | Ki [18]: > 13.3 µM | Ki [19]: > 9 µM

COC(=O)Nc1ccc2c(c1)NC(=O)CC/C=C/C[C@H](N1CC[C@H](c3c(F)ccc(Cl)c3F)OC1=O)c1nc-2c(Cl)[nH]1
half-life [4]: 22 min | half-life [13]: 9 min

COC(=O)Nc1ccc2c(c1)NC(=O)CC/C=C/C[C@H](N1CCC(c3cccc(Cl)c3)NC1=O)c1nc-2c[nH]1 (some centres not stated)
half-life [4]: 18 min | half-life [13]: 35 min

COC(=O)Nc1ccc2c(c1)NC(=O)CC/C=C/C[C@H](N1CC[C@H](c3cccc(Cl)c3)OC1=O)c1nc-2c[nH]1
half-life [20]: 48 min | bioavailability [21]: 59% | AUC [9]: 0.523 µM·h | Vd [22]: 1.3 L/kg | clearance [23]: 40 mL/min/kg

COC(=O)Nc1ccc2c(c1)NC(=O)CC/C=C/C[C@H](N1CC[C@H](c3cc(Cl)ccc3F)OC1=O)c1nc-2c(Cl)[nH]1
half-life [4]: 18 min | half-life [13]: 5 min

COC(=O)Nc1ccc2c(c1)NC(=O)CC/C=C/C[C@H](NC(=O)/C=C/c1cc(Cl)ccc1-n1cnnn1)c1nc-2c[nH]1
Vd [24]: 0.7 L/kg | half-life [4]: 39 min | bioavailability [25]: 0.8% | Papp A→B [5]: < 1.5 ×10⁻⁶ cm/s | Papp B→A [6]: 5.8 ×10⁻⁶ cm/s | AUC [9]: 0.011 µM·h | half-life [26]: 42 min | clearance [27]: 28 mL/min/kg | half-life [13]: 41 min

COC(=O)Nc1ccc2c(c1)NC(=O)CC/C=C/C[C@H](N1CCC(c3c(F)ccc(Cl)c3F)NC1=O)c1nc-2c[nH]1 (some centres not stated)
half-life [4]: 26 min | half-life [13]: 41 min

COC(=O)Nc1ccc(-c2nc([C@H](Cc3ccccc3)N(C)C(=O)/C=C/c3cc(Cl)ccc3-n3cnnn3)[nH]c2Cl)cc1
Ki [28]: 0.189 µM

COC(=O)Nc1ccc2c(c1)NC(=O)CC/C=C/C[C@H](N1CC[C@H](c3cccc(Cl)c3)OC1=O)c1nc-2c(Cl)[nH]1
half-life [4]: 14 min | half-life [13]: 11 min

[2H][C@]1(c2c(F)ccc(Cl)c2F)CCN([C@H]2C/C=C/CCC(=O)Nc3cc(NC(=O)OC)ccc3-c3nc2[nH]c3Cl)C(=O)O1
half-life [4]: 31 min | half-life [13]: 16 min

COC(=O)Nc1ccc2c(c1)NC(=O)CC/C=C/C[C@H](N1CCN(c3cccc(Cl)c3)CC1=O)c1nc-2c[nH]1
half-life [13]: 15 min

COC(=O)Nc1ccc2c(c1)NC(=O)CC/C=C/C[C@H](NC(=O)/C=C/c1cccc(Cl)c1)c1nc-2c[nH]1
half-life [4]: 45 min | Papp A→B [5]: < 1.5 ×10⁻⁶ cm/s | half-life [29]: 84 min | Papp B→A [6]: 32.4 ×10⁻⁶ cm/s | Vd [30]: 3.2 L/kg | clearance [31]: 44 mL/min/kg | AUC [9]: 0.027 µM·h | half-life [13]: 32 min | bioavailability [32]: 2%

COC(=O)Nc1ccc(-c2nc([C@H](Cc3ccccc3)N3CCC(c4cccc(Cl)c4)NC3=O)[nH]c2Cl)cc1 (some centres not stated)
Ki [28]: 0.175 µM

COC(=O)Nc1ccc(-c2nc([C@H](Cc3ccccc3)NC(=O)NCc3cccc(Cl)c3)[nH]c2Cl)cc1
Ki [28]: 0.422 µM

COC(=O)Nc1ccc2c(c1)NC(=O)CC/C=C/C[C@H](N1CC[C@H](c3cc(Cl)ccc3C(F)(F)F)OC1=O)c1nc-2c(Cl)[nH]1
half-life [4]: 49 min | half-life [13]: 18 min

COC(=O)Nc1ccc(-c2c[nH]c([C@@H]3[C@@H](c4ccccc4)CCN3C(=O)/C=C/c3cc(Cl)ccc3-n3cnnn3)n2)cc1
Ki [28]: 0.372 µM

COC(=O)Nc1ccc(-c2nc([C@H](Cc3ccccc3)NC(=O)CCc3cccc(Cl)c3)[nH]c2Cl)cc1
Ki [28]: 0.871 µM

COC(=O)Nc1ccc(-c2cn3c(n2)C(Cc2ccccc2)N(C(=O)/C=C/c2cc(Cl)ccc2-n2cnnn2)CCC3)cc1 (configuration not stated)
Ki [28]: > 13.3 µM

COC(=O)Nc1ccc2c(c1)NC(=O)CC/C=C/C[C@H](N1CC[C@H](c3c(F)ccc(Cl)c3F)CC1=O)c1nc-2c[nH]1
half-life [4]: 7 min | half-life [13]: 9 min

COC(=O)Nc1ccc2c(c1)NC(=O)CC/C=C/C[C@H](N1CC[C@H](c3c(F)ccc(Cl)c3F)OC1=O)c1nc-2c[nH]1
half-life [4]: 15 min | half-life [13]: 8 min
